In ChEMBL document CHEMBL1152830, “Synthesis of 2-sulfanyl-6-methyl-1,4-dihydropyrimidines as a new class of antifilarial agents” (Eur J Med Chem, 2008):
Active and inactive are the calls of the source. No cut-off for these calls is given here.

Legend:
[1] = test system: Brugia malayi; experiment: Antifilarial activity against Brugia malayi sub-periodic strain assessed as complete loss of motility at 100 uM; assay type: functional, organism-based
Outline: (§1)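 Adult B. malayi worms kept in vitro with compound, then motility scored. The worms were also moved to fresh drug-free medium at 37 °C for 30 min to judge whether paralysis was irreversible. The vehicle served as control.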

[2] = test system: Brugia malayi; experiment: Antifilarial activity against Brugia malayi sub-periodic strain assessed as complete loss of motility at 50 uM; assay type: functional, organism-based; outline: as §1
[3] = test system: Brugia malayi; experiment: Antifilarial activity against Brugia malayi sub-periodic strain assessed as complete loss of motility at 25 uM; assay type: functional, organism-based; outline: as §1
[4] = test system: Brugia malayi; experiment: Antifilarial activity against Brugia malayi sub-periodic strain at 100 uM by MTT reduction assay; assay type: functional
Outline: (§2)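 MTT reduction was measured on adult B. malayi worms after in vitro drug exposure. Each result is percent inhibition of MTT reduction relative to vehicle control, given as mean ± SD.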

[5] = test system: Brugia malayi; experiment: Antifilarial activity against Brugia malayi sub-periodic strain at 50 uM by MTT reduction assay; assay type: functional; outline: as §2
[6] = test system: Brugia malayi; experiment: Antifilarial activity against Brugia malayi sub-periodic strain at 25 uM by MTT reduction assay; assay type: functional; outline: as §2
[7] = test system: Brugia malayi; experiment: Antifilarial activity against Brugia malayi sub-periodic strain in Mastomys coucha assessed as microfilarial count at 100 mg/kg, ip for 5 days measured after 8 days; assay type: functional; settings: route intraperitoneal
[8] = test system: Brugia malayi; experiment: Antifilarial activity against Brugia malayi sub-periodic strain in Mastomys coucha assessed as microfilarial count at 50 mg/kg, ip for 5 days measured after 8 days; assay type: functional; settings: route intraperitoneal
[9] = test system: Brugia malayi; experiment: Antifilarial activity against Brugia malayi sub-periodic strain in Mastomys coucha assessed as reduction in worm burden at 100 mg/kg, ip for 5 days relative to control; assay type: functional; set-up: scale not given: the % may be the effect or the level left; settings: route intraperitoneal
[10] = test system: Brugia malayi; experiment: Antifilarial activity against Brugia malayi sub-periodic strain in Mastomys coucha assessed as reduction in worm burden at 50 mg/kg, ip for 5 days relative to control; assay type: functional; set-up: scale not given: the % may be the effect or the level left; settings: route intraperitoneal
[11] = test system: Brugia malayi; experiment: Embryostatic activity against Brugia malayi sub-periodic strain in Mastomys coucha assessed as sterilized female worms at 100 mg/kg, ip for 5 days; assay type: functional; settings: route intraperitoneal
[12] = test system: Brugia malayi; experiment: Embryostatic activity against Brugia malayi sub-periodic strain in Mastomys coucha assessed as sterilized female worms at 50 mg/kg, ip for 5 days; assay type: functional; settings: route intraperitoneal
[13] = test system: Brugia malayi; experiment: Antifilarial activity against transplanted adult worms of Brugia malayi sub-periodic strain in Meriones unguiculatus assessed as reduction in worm burden 100 mg/kg, ip for 5 days relative to control; assay type: functional; set-up: scale not given: the % may be the effect or the level left; settings: route intraperitoneal
Outline: (§3)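 Meriones unguiculatus (jirds) carrying transplanted adult B. malayi were dosed i.p. once daily for 5 days, 5 animals per group. Microfilariae in the peritoneal cavity were checked. Live male and female worms and sterilized females were counted. Results are percent relative to untreated controls, given as mean ± SD.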

[14] = test system: Brugia malayi; experiment: Embryostatic activity against transplanted adult worms of Brugia malayi sub-periodic strain in Meriones unguiculatus assessed as sterilized female worms at 100 mg/kg, ip for 5 days; assay type: functional; settings: route intraperitoneal; outline: as §3
[15] = test system: Mastomys coucha; experiment: Toxicity against Mastomys coucha assessed as mortality at 50 to 100 mg/kg, ip for 5 days measured after 15 days; assay type: organism-based; set-up: dose 50-100 mg/kg, route intraperitoneal; settings: in vivo, 360 h
Outline: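 Normal (uninfected) Mastomys coucha received the compound i.p. once daily for 5 days. Animals were watched for mortality and for adverse effects on general and gross health during dosing and for up to 15 days after treatment.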

[16] = test system: Brugia malayi; experiment: Antifilarial activity against Brugia malayi sub-periodic strain assessed as sluggish motility at 25 uM; assay type: functional, organism-based; outline: as §1
[17] = test system: Brugia malayi; experiment: Antifilarial activity against Brugia malayi sub-periodic strain assessed as motility at 100 uM; assay type: functional, organism-based; outline: as §1
[18] = test system: Brugia malayi; experiment: Antifilarial activity against Brugia malayi sub-periodic strain assessed as motility at 50 uM; assay type: functional, organism-based; outline: as §1
[19] = test system: Brugia malayi; experiment: Antifilarial activity against Brugia malayi sub-periodic strain assessed as motility at 25 uM; assay type: functional, organism-based; outline: as §1
[20] = test system: Brugia malayi; experiment: Antifilarial activity against Brugia malayi sub-periodic strain assessed as motility at 200 uM; assay type: functional, organism-based; outline: as §1
[21] = test system: Brugia malayi; experiment: Antifilarial activity against Brugia malayi sub-periodic strain assessed as sluggish motility at 400 uM; assay type: functional, organism-based; outline: as §1
[22] = test system: Brugia malayi; experiment: Antifilarial activity against Brugia malayi sub-periodic strain at 400 uM by MTT reduction assay; assay type: functional, organism-based; outline: as §2
[23] = test system: Brugia malayi; experiment: Antifilarial activity against Brugia malayi sub-periodic strain at 200 uM by MTT reduction assay; assay type: functional, organism-based; outline: as §2
[24] = test system: Brugia malayi; experiment: Antifilarial activity against Brugia malayi sub-periodic strain in Mastomys coucha assessed as microfilarial count at 25 mg/kg, ip for 5 days measured after 8 days; assay type: functional; settings: route intraperitoneal
[25] = test system: Brugia malayi; experiment: Antifilarial activity against Brugia malayi sub-periodic strain in Mastomys coucha assessed as reduction in worm burden at 25 mg/kg, ip for 5 days relative to control; assay type: functional; set-up: scale not given: the % may be the effect or the level left; settings: route intraperitoneal
[26] = test system: Brugia malayi; experiment: Embryostatic activity against Brugia malayi sub-periodic strain in Mastomys coucha assessed as sterilized female worms at 25 mg/kg, ip for 5 days; assay type: functional; settings: route intraperitoneal
[27] = test system: Brugia malayi; experiment: Antifilarial activity against transplanted adult worms of Brugia malayi sub-periodic strain in Meriones unguiculatus assessed as reduction in worm burden 12.5 mg/kg, ip for 5 days relative to control; assay type: functional, organism-based; set-up: dose 12.5 mg/kg; outline: as §3
[28] = test system: Brugia malayi; experiment: Embryostatic activity against transplanted adult worms of Brugia malayi sub-periodic strain in Meriones unguiculatus assessed as sterilized female worms at 12.5 mg/kg, ip for 5 days; assay type: functional; settings: route intraperitoneal; outline: as §3

CCCCCSC1=NC(c2ccc(F)cc2)C(C(=O)OCC)=C(C)N1 (centres undefined)
Activity [1]: Active | Activity [2]: Active | Activity [3]: Active | inhibition at 100 µM [4]: 68.6% | inhibition at 50 µM [5]: 68.5% | inhibition at 25 µM [6]: 25.8% | Activity [7]: 142.67 | Activity [8]: 116.5 | Activity [9]: 50% | Activity [10]: 30.8% | Activity [11]: 67.71% | Activity [12]: 38.1% | Activity [13]: 46.03% | Activity [14]: 34.31% | Activity [15]: Non-toxic

CCOC(=O)C1=C(C)NC(SCc2ccccc2)=NC1c1cccc2ccccc12 (centres undefined)
Activity [1]: Active | inhibition at 100 µM [4]: 18.9%

CCOC(=O)C1=C(C)NC(SCc2ccccc2)=NC1c1ccc(OC)cc1 (centres undefined)
Activity [16]: Active | Activity [1]: Active | Activity [2]: Active | inhibition at 100 µM [4]: 52.1% | inhibition at 50 µM [5]: 19.3% | inhibition [6]: inactive | Activity [7]: 89.7 | Activity [9]: 19.66% | Activity [11]: 34.58% | Activity [15]: Non-toxic

CCCCCSC1=NC(c2ccc(OC)cc2)C(C(=O)OCC)=C(C)N1 (centres undefined)
Activity [17]: inactive | inhibition at 100 µM [4]: 22.4%

CCCCCSC1=NC(c2cccc3ccccc23)C(C(=O)OCC)=C(C)N1 (centres undefined)
Activity [17]: inactive | inhibition [4]: inactive

CCCCCSC1=NC(c2cccc([N+](=O)[O-])c2)C(C(=O)OCC)=C(C)N1 (centres undefined)
Activity [17]: inactive | inhibition at 100 µM [4]: 15.4%

CCCCCCCCCCCCCCSC1=NC(c2cccc3ccccc23)C(C(=O)OCC)=C(C)N1 (centres undefined)
Activity [1]: Active | inhibition at 100 µM [4]: 24.3%

CCCCCCCCCCCCCCSC1=NC(c2ccc(F)cc2)C(C(=O)OCC)=C(C)N1 (centres undefined)
Activity [18]: inactive | Activity [1]: Active | inhibition [4]: inactive | inhibition [5]: inactive

CCCCSC1=NC(c2cccc([N+](=O)[O-])c2)C(C(=O)OCC)=C(C)N1 (centres undefined)
Activity [1]: Active | inhibition at 100 µM [4]: 25.7%

CCCCSC1=NC(c2cccc3ccccc23)C(C(=O)OCC)=C(C)N1 (centres undefined)
Activity [16]: Active | Activity [1]: Active | Activity [2]: Active | inhibition at 100 µM [4]: 49% | inhibition [5]: inactive | inhibition at 25 µM [6]: 30.4% | Activity [7]: 47.33 | Activity [9]: 0% | Activity [11]: 25.77% | Activity [15]: Non-toxic

CCOC(=O)C1=C(C)NC(SCc2ccccc2)=NC1c1cccc([N+](=O)[O-])c1 (centres undefined)
Activity [1]: Active | inhibition at 100 µM [4]: 43.1%

CCCCCCCCCCCCCCSC1=NC(c2ccc(OC)cc2)C(C(=O)OCC)=C(C)N1 (centres undefined)
Activity [17]: inactive | Activity [18]: inactive | Activity [19]: inactive | inhibition [4]: inactive | inhibition [5]: inactive | inhibition [6]: inactive

CCCCCSC1=NC(c2ccc(Cl)cc2)C(C(=O)OCC)=C(C)N1 (centres undefined)
Activity [17]: inactive | inhibition [4]: inactive

CCN(CC)C(=O)N1CCN(C)CC1.O=C(O)CC(O)(CC(=O)O)C(=O)O [DIETHYLCARBAMAZINE CITRATE]
Activity [17]: inactive | Activity [18]: inactive | Activity [20]: inactive | Activity [21]: Active | inhibition [4]: inactive | inhibition [5]: inactive | inhibition [22]: inactive | inhibition [23]: inactive | Activity [24]: 20.33 | Activity [25]: 0% | Activity [26]: 29.7% | Activity [27]: inactive | Activity [28]: 10.53%
